{
  "source": "ChEMBL document CHEMBL3853327",
  "about": "(J Med Chem, 2016)",
  "key": {"[1]": {"assay": "MRT (0 to infinity) in Sprague-Dawley rat plasma at 8 mg/kg administered through oral gavage measured at 5 mins to 24 hrs post dosing by LC/MS analysis", "assay_type": "ADME, organism-based", "procedure,_shortened": "(§1)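 Male Sprague-Dawley rats, ten randomly split into two groups (n = 5), single gavage dose of 8 or 16 mg·kg−1 in PEG 400/normal saline (70/30, V/V). Jugular sinus blood into heparinized tubes at 5 min to 24 h; plasma separated at 2200g for 8 min, stored −20 °C. Methanol precipitation with internal standard, LC-MS quantitation against plasma standard curves. Parameters reported as mean ± SD.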"}, "[2]": {"system": "Human immunodeficiency virus 1", "assay": "Potency index, ratio of ETV EC50 to compound EC50 for wild type HIV1 3B harboring reverse transcriptase infected in human MT4 cells", "assay_type": "functional"}, "[3]": {"assay": "Apparent half life in Sprague-Dawley rat plasma at 16 mg/kg administered through oral gavage measured at 5 mins to 24 hrs post dosing by LC/MS analysis", "assay_type": "ADME, organism-based", "conditions": "in vivo", "procedure,_shortened": "as §1"}, "[4]": {"system": "Human immunodeficiency virus 1", "assay": "Antiviral activity against HIV1 3B harboring reverse transcriptase E138K mutant infected in human MT4 cells assessed as protection against virus induced cytotoxicity after 5 days by MTT assay", "assay_type": "functional, cell-based", "conditions": "Human immunodeficiency virus 1, 3B, MT4, 120 h", "procedure,_shortened": "(§2)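 MTT cytopathicity assay in MT-4 cells (6 × 10^5 cells/mL). Compounds serially diluted 5-fold in triplicate wells, run in parallel on infected and mock-infected cells. Virus added at 100−300 CCID50 per well. Viability read spectrophotometrically at 540 and 690 nm after 5 days, using the median OD of three wells. EC50 is the concentration giving 50% protection from viral cytopathogenicity.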"}, "[5]": {"system": "Human immunodeficiency virus 1", "assay": "Fold resistance, ratio of EC50 for HIV1 3B harboring reverse transcriptase K103N mutant infected in human MT4 cells to EC50 for wild type HIV1 3B harboring reverse transcriptase infected in human MT4 cells", "assay_type": "functional", "procedure,_shortened": "(§3)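 Fold resistance is the EC50 against the mutant HIV-1 strain divided by the EC50 against WT IIIB. Both EC50s come from the MT-4 MTT cytoprotection assay (5-day read, 100−300 CCID50 inoculum).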"}, "[6]": {"assay": "Antiviral activity against HIV2 ROD harboring reverse transcriptase infected in human MT4 cells assessed as protection against virus induced cytotoxicity after 5 days by MTT assay", "assay_type": "functional, cell-based, Human immunodeficiency virus type 2 (ISOLATE ROD)", "conditions": "Human immunodeficiency virus 2, MT4, 120 h", "procedure,_shortened": "as §2"}, "[7]": {"system": "Human immunodeficiency virus 1", "assay": "Antiviral activity against HIV1 3B harboring reverse transcriptase Y188L mutant infected in human MT4 cells assessed as protection against virus induced cytotoxicity after 5 days by MTT assay", "assay_type": "functional, cell-based", "conditions": "Human immunodeficiency virus 1, 3B, MT4, 120 h", "procedure,_shortened": "as §2"}, "[8]": {"system": "Human immunodeficiency virus 1", "assay": "Fold resistance, ratio of EC50 for HIV1 3B harboring reverse transcriptase Y181C mutant infected in human MT4 cells to EC50 for wild type HIV1 3B harboring reverse transcriptase infected in human MT4 cells", "assay_type": "functional", "procedure,_shortened": "as §3"}, "[9]": {"assay": "Cmax in Sprague-Dawley rat plasma at 8 mg/kg administered through oral gavage measured at 5 mins to 24 hrs post dosing by LC/MS analysis", "assay_type": "ADME, organism-based", "parameters": "dose 8 mg/kg, route oral", "conditions": "in vivo", "procedure,_shortened": "as §1"}, "[10]": {"system": "Human immunodeficiency virus 1", "assay": "Antiviral activity against HIV1 3B harboring reverse transcriptase L100I mutant infected in human MT4 cells assessed as protection against virus induced cytotoxicity after 5 days by MTT assay", "assay_type": "functional, cell-based", "conditions": "Human immunodeficiency virus 1, 3B, MT4, 120 h", "procedure,_shortened": "as §2"}, "[11]": {"system": "Human immunodeficiency virus 1", "assay": "Potency index, ratio of ETV EC50 to compound EC50 for HIV1 3B harboring reverse transcriptase E138K mutant infected in human MT4 cells", "assay_type": "functional"}, "[12]": {"assay": "Selectivity index, ratio of CC50 for human mock-infected MT4 cells to EC50 for HIV1 3B harboring reverse transcriptase L100I mutant infected in human MT4 cells", "assay_type": "toxicity, cell-based", "conditions": "MT4 cells (mock-infected for CC50, HIV-1 infected for EC50)", "procedure,_shortened": "(§4)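 Selectivity index is CC50/EC50. CC50 is the concentration that reduces OD540 of mock-infected MT-4 cells by 50% in the 5-day MTT assay. EC50 is the 50% protection from virus-induced cytopathicity, measured in parallel on infected wells.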"}, "[13]": {"assay": "VRT (0 to infinity) in Sprague-Dawley rat plasma at 16 mg/kg administered through oral gavage measured at 5 mins to 24 hrs post dosing by LC/MS analysis", "assay_type": "ADME, organism-based", "conditions": "in vivo", "procedure,_shortened": "as §1"}, "[14]": {"assay": "Apparent clearance during terminal phase in Sprague-Dawley rat plasma at 8 mg/kg administered through oral gavage measured at 5 mins to 24 hrs post dosing by LC/MS analysis", "assay_type": "ADME, organism-based", "conditions": "in vivo", "procedure,_shortened": "as §1"}, "[15]": {"system": "Human immunodeficiency virus 1", "assay": "Fold resistance, ratio of EC50 for HIV1 3B harboring reverse transcriptase E138K mutant infected in human MT4 cells to EC50 for wild type HIV1 3B harboring reverse transcriptase infected in human MT4 cells", "assay_type": "functional", "procedure,_shortened": "as §3"}, "[16]": {"system": "Human immunodeficiency virus 1", "assay": "Potency index, ratio of ETV EC50 to compound EC50 for HIV1 3B harboring reverse transcriptase Y181C mutant infected in human MT4 cells", "assay_type": "functional"}, "[17]": {"assay": "AUC (0 to infinity) in Sprague-Dawley rat plasma at 8 mg/kg administered through oral gavage measured at 5 mins to 24 hrs post dosing by LC/MS analysis", "assay_type": "ADME, organism-based", "parameters": "dose 8 mg/kg, route oral, time infinity", "conditions": "in vivo", "procedure,_shortened": "as §1"}, "[18]": {"assay": "MRT (0 to infinity) in Sprague-Dawley rat plasma at 16 mg/kg administered through oral gavage measured at 5 mins to 24 hrs post dosing by LC/MS analysis", "assay_type": "ADME, organism-based", "procedure,_shortened": "as §1"}, "[19]": {"assay": "Selectivity index, ratio of CC50 for human mock-infected MT4 cells to EC50 for HIV1 3B harboring reverse transcriptase E138K mutant infected in human MT4 cells", "assay_type": "toxicity, cell-based", "conditions": "MT4 cells (mock-infected for CC50, HIV-1 infected for EC50)", "procedure,_shortened": "as §4"}, "[20]": {"assay": "VRT (0 to t) in Sprague-Dawley rat plasma at 8 mg/kg administered through oral gavage measured at 5 mins to 24 hrs post dosing by LC/MS analysis", "assay_type": "ADME, organism-based", "conditions": "in vivo", "procedure,_shortened": "as §1"}, "[21]": {"assay": "MRT (0 to t) in Sprague-Dawley rat plasma at 16 mg/kg administered through oral gavage measured at 5 mins to 24 hrs post dosing by LC/MS analysis", "assay_type": "ADME, organism-based", "procedure,_shortened": "as §1"}, "[22]": {"assay": "AUC (0 to t) in Sprague-Dawley rat plasma at 8 mg/kg administered through oral gavage measured at 5 mins to 24 hrs post dosing by LC/MS analysis", "assay_type": "ADME, organism-based", "parameters": "dose 8 mg/kg, time 0.083-24 hr, route oral", "procedure,_shortened": "as §1"}, "[23]": {"assay": "Apparent clearance during terminal phase in Sprague-Dawley rat plasma at 16 mg/kg administered through oral gavage measured at 5 mins to 24 hrs post dosing by LC/MS analysis", "assay_type": "ADME, organism-based", "conditions": "read-out: CLz/F (converted)", "procedure,_shortened": "as §1"}, "[24]": {"assay": "VRT (0 to t) in Sprague-Dawley rat plasma at 16 mg/kg administered through oral gavage measured at 5 mins to 24 hrs post dosing by LC/MS analysis", "assay_type": "ADME, organism-based", "conditions": "in vivo", "procedure,_shortened": "as §1"}, "[25]": {"assay": "MRT (0 to t) in Sprague-Dawley rat plasma at 8 mg/kg administered through oral gavage measured at 5 mins to 24 hrs post dosing by LC/MS analysis", "assay_type": "ADME, organism-based", "procedure,_shortened": "as §1"}, "[26]": {"system": "Human immunodeficiency virus 1", "assay": "Potency index, ratio of ETV EC50 to compound EC50 for HIV1 3B harboring reverse transcriptase YI88L mutant infected in human MT4 cells", "assay_type": "functional"}, "[27]": {"assay": "Cytotoxicity against human mock-infected MT4 cells assessed as reduction in cell viability after 5 days by MTT assay", "assay_type": "toxicity, cell-based", "procedure,_shortened": "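Mock-infected MT-4 cells (6 × 10^5 cells/mL at seeding) with serial 5-fold compound dilutions in triplicate wells. Viability read by MTT after 5 days, absorbance at 540 and 690 nm, median OD of three wells. CC50 is the concentration reducing OD540 of mock-infected cells by 50%.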"}, "[28]": {"assay": "AUMC (0 to t) in Sprague-Dawley rat plasma at 8 mg/kg administered through oral gavage measured at 5 mins to 24 hrs post dosing by LC/MS analysis", "assay_type": "ADME, organism-based", "conditions": "in vivo", "procedure,_shortened": "as §1"}, "[29]": {"system": "Human immunodeficiency virus 1", "assay": "Potency index, ratio of ETV EC50 to compound EC50 for HIV1 3B harboring reverse transcriptase L100I mutant infected in human MT4 cells", "assay_type": "functional"}},
  "data": [
    {"smiles": "Cc1cc(C#N)cc(C)c1Oc1nc(NC2CCN(Cc3ccc(S(N)(=O)=O)cc3)CC2)nc2ccsc12", "values": [
      {"measurement": "MRT inf", "setting": "[1]", "value": 3.84, "unit": "h"},
      {"measurement": "Ratio EC50", "setting": "[2]", "value": 3},
      {"measurement": "t1/2(app)", "setting": "[3]", "value": 3.6, "unit": "h"},
      {"measurement": "EC50", "setting": "[4]", "value": 2.9, "unit": "nM"},
      {"measurement": "Ratio EC50", "setting": "[5]", "value": "<3"},
      {"measurement": "EC50", "setting": "[6]", "value": "≥ 228000", "unit": "nM"},
      {"measurement": "EC50", "setting": "[7]", "value": 3, "unit": "nM"},
      {"measurement": "Ratio EC50", "setting": "[8]", "value": "<3"},
      {"measurement": "Cmax", "setting": "[9]", "value": 415, "unit": "ng/mL"},
      {"measurement": "EC50", "setting": "[10]", "value": 3.4, "unit": "nM"},
      {"measurement": "Ratio EC50", "setting": "[11]", "value": 5},
      {"measurement": "selectivity ratio", "setting": "[12]", "value": "> 159000"},
      {"measurement": "VRT", "setting": "[13]", "value": 25.29, "unit": "hr2"},
      {"measurement": "CLz/F", "setting": "[14]", "value": 172, "unit": "mL/min/kg"},
      {"measurement": "Ratio EC50", "setting": "[15]", "value": "<3"},
      {"measurement": "Ratio EC50", "setting": "[16]", "value": 5},
      {"measurement": "AUC", "setting": "[17]", "value": 1720.9, "unit": "ng·h/mL"},
      {"measurement": "MRT inf", "setting": "[18]", "value": 4.16, "unit": "h"},
      {"measurement": "selectivity ratio", "setting": "[19]", "value": "> 75800"},
      {"measurement": "VRT(t)", "setting": "[20]", "value": 7.78, "unit": "hr2"},
      {"measurement": "MRT last", "setting": "[21]", "value": 3.25, "unit": "h"},
      {"measurement": "AUC(0-t)", "setting": "[22]", "value": 1680, "unit": "ng·h/mL"},
      {"measurement": "CL/F", "setting": "[23]", "value": 155, "unit": "mL/min/kg"},
      {"measurement": "VRT(t)", "setting": "[24]", "value": 9.29, "unit": "hr2"},
      {"measurement": "MRT last", "setting": "[25]", "value": 3.44, "unit": "h"},
      {"measurement": "Ratio EC50", "setting": "[26]", "value": 7},
      {"measurement": "CC50 at 120 h", "setting": "[27]", "value": "> 228000", "unit": "nM"},
      {"measurement": "AUMCt", "setting": "[28]", "value": 5690.8, "unit": "ug/L.hr"},
      {"measurement": "Ratio EC50", "setting": "[29]", "value": 1.6}
    ]}
  ]
}
